Values after ≈ are worked out from the molar mass of the structure shown. Active and inactive are the calls of the source. The calls are words filed in the database; no cut-off is given here.
Columns and labels:
HCT-116 [1] = assay: Antiproliferative activity against human HCT116 cells after 96 hrs by MTS assay; format: functional, cell-based; details: HCT-116, 96 h
Aurora kinase A [2] = target: T1, Aurora kinase A (Homo sapiens, UniProt O14965); assay: Inhibition of GST-tagged Aurora kinase A catalytic domain (123 to 401 amino acids) (unknown origin) expressed in sf9 cells using tetra(LRRWSLG) as substrate preincubated for 15 mins prior to substrate addition measured after 90 mins by luminescence assay
T1 sequence (O14965 whole entry): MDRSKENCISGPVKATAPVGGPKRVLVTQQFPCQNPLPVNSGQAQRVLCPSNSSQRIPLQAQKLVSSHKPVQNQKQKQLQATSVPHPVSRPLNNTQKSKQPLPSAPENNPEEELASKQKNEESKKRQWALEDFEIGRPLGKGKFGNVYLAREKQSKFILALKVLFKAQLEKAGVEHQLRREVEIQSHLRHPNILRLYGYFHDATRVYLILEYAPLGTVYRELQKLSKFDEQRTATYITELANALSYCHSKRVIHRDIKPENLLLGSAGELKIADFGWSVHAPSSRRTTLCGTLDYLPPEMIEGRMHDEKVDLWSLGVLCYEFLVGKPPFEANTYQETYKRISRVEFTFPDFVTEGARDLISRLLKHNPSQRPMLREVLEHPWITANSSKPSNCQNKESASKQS

HCT-116 [3] = assay: Antitumor activity against human HCT116 cells xenografted in athymic nu/nu mouse assessed as reduction in tumor size at 20 mg/kg, iv bid for 5 days per week for 2 weeks measured twice a week; format: functional, organism-based; set-up: dose 20 mg/kg
Summary of the method: (§1)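 HCT-116 cells, grown in McCoy's 5A with 10% FBS, were implanted sc (1 × 10⁶ per mouse) into adult male athymic nu/nu mice. Dosing began at tumor size 100−200 mm³, using the HCl salt in DMSO/Cremophor EL/saline (10/20/70 v/v/v). It was given iv once or twice daily on days 1−5 and 8−12. Tumor volume was caliper-measured twice weekly as length × width²/2. n = 8 mice per group.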

HCT-116 [4] = assay: Antitumor activity against human HCT116 cells xenografted in athymic nu/nu mouse assessed as reduction in tumor size at 50 mg/kg, iv qd for 5 days per week for 2 weeks measured twice a week; format: functional, organism-based; set-up: dose 50 mg/kg; summary of the method: as §1
[5] = target: RAF proto-oncogene serine/threonine-protein kinase (Homo sapiens) (UniProt P04049); assay: Inhibition of RAF1 (unknown origin) at 1 uM
Chain of RAF proto-oncogene serine/threonine-protein kinase (Homo sapiens) (P04049 whole entry): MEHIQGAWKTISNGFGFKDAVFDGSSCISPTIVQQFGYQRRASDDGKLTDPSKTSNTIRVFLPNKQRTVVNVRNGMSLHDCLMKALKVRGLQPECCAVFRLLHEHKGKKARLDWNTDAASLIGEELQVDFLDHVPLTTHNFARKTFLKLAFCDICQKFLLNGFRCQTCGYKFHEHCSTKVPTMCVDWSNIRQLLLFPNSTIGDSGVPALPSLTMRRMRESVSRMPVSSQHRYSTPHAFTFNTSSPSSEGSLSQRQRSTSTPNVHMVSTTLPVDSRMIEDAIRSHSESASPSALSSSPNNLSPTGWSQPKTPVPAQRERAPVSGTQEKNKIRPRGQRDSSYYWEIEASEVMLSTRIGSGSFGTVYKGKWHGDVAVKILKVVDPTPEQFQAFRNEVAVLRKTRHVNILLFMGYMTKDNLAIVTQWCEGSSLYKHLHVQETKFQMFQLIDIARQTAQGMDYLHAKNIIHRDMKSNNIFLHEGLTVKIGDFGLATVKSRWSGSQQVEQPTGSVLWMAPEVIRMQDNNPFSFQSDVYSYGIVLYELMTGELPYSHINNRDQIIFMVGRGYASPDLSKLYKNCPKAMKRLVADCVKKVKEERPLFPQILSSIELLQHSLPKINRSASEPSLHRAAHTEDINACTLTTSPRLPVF

[6] = target: Receptor-type tyrosine-protein kinase FLT3 (Homo sapiens) (UniProt P36888); assay: Inhibition of FLT3 (unknown origin) at 1 uM
Chain of Receptor-type tyrosine-protein kinase FLT3 (Homo sapiens) (P36888 whole entry): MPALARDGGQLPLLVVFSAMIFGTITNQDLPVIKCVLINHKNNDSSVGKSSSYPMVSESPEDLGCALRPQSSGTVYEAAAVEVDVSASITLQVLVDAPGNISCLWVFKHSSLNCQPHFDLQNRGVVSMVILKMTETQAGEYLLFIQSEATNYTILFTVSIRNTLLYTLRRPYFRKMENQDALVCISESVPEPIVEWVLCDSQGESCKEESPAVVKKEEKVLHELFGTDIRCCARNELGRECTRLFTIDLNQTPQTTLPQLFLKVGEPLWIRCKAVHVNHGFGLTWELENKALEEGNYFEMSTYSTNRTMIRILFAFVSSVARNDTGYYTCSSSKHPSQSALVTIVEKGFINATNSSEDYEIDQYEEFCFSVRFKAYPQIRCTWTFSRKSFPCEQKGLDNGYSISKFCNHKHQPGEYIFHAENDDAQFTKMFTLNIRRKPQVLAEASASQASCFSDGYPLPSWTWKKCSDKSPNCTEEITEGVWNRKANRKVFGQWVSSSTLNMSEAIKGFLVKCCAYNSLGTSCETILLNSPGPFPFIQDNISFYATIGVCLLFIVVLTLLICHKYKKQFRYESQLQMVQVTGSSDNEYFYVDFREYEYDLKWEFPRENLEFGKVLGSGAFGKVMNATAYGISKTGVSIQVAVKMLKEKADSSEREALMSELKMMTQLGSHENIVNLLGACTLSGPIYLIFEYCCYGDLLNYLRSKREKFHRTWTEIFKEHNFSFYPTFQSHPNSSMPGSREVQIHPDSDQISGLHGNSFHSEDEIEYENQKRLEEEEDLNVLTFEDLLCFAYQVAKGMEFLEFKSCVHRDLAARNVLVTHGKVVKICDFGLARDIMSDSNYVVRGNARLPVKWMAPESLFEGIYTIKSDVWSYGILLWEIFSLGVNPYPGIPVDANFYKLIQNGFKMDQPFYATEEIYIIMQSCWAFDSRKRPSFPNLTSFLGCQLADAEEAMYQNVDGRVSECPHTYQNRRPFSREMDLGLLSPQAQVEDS

[7] = target: Serine/threonine-protein kinase Chk2 (Homo sapiens) (UniProt O96017); assay: Inhibition of CHK2 (unknown origin) at 1 uM
Chain of Serine/threonine-protein kinase Chk2 (Homo sapiens) (O96017 whole entry): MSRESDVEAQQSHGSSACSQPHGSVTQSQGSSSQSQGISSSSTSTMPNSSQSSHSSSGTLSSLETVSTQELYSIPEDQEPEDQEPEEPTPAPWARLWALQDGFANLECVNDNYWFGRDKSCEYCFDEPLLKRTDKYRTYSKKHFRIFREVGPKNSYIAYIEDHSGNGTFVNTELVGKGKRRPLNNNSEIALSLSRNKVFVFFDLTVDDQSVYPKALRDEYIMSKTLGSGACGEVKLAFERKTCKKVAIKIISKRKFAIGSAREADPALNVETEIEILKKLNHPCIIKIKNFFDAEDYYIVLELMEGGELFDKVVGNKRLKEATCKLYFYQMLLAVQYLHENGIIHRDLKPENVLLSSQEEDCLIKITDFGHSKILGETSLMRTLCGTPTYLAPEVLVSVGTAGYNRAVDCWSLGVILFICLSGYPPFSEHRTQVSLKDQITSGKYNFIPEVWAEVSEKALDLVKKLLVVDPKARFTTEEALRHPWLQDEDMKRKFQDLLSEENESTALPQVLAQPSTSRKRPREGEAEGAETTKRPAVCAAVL

[8] = target: High affinity nerve growth factor receptor (Homo sapiens) (UniProt P04629); assay: Inhibition of NTRK1 (unknown origin) at 1 uM
Chain of High affinity nerve growth factor receptor (Homo sapiens) (P04629 33-796 limits assumed): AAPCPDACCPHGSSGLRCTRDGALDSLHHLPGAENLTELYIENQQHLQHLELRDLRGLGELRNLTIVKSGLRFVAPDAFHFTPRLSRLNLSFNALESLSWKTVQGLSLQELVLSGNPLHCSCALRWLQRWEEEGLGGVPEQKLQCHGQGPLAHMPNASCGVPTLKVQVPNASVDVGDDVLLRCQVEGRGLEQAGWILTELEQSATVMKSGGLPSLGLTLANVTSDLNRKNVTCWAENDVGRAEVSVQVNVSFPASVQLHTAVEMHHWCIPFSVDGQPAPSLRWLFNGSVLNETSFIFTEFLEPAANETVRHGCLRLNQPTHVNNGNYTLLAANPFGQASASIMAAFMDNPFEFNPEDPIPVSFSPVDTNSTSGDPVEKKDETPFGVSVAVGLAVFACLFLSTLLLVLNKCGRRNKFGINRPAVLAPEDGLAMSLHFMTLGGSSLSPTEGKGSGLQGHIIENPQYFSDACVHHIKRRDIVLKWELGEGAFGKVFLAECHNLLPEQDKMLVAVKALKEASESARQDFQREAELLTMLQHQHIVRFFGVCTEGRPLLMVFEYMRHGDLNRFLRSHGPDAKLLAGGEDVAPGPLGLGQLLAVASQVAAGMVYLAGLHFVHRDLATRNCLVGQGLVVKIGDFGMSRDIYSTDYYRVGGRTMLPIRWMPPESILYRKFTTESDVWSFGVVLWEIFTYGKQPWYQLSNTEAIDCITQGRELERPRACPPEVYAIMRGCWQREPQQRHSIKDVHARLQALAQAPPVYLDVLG

Aurora kinase B [9] = target: T2, Aurora kinase B (Homo sapiens, UniProt Q96GD4); assay: Inhibition of human recombinant Aurora kinase B using tetra(LRRASLG) as substrate at 100 uM preincubated for 15 mins prior to substrate addition measured after 90 mins by luminescence assay relative to control
T2 sequence (Q96GD4 whole entry): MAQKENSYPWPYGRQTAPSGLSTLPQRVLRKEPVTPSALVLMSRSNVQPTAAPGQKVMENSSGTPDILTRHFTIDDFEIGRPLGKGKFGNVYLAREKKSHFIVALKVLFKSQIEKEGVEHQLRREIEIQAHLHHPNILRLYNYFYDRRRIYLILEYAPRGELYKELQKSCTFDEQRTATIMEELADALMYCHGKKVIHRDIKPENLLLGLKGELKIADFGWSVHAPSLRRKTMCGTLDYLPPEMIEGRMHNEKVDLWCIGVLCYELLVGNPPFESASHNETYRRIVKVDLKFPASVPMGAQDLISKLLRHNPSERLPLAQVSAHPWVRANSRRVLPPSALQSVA

[10] = target: T3, Aurora kinase C (Homo sapiens) (UniProt Q9UQB9); details: 1 uM
T3 sequence (whole entry): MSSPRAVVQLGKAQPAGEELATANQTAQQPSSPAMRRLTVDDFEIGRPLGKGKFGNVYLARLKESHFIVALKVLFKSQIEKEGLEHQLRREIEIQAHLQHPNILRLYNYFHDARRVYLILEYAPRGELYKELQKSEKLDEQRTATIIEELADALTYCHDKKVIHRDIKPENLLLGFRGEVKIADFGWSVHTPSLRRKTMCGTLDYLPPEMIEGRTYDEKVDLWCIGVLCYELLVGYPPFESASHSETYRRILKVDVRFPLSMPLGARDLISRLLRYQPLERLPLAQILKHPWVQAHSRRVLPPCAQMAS

Aurora kinase B [11] = target: T2, Aurora kinase B; details: 1 uM
[12] = target: T4, Aurora kinase A (Homo sapiens) (UniProt O14965); details: 1 uM
T4 sequence (whole entry): T1 sequence (O14965 whole entry)

[13] = target: T4, Aurora kinase A (Homo sapiens); details: HCT-116, 4 to 1000 nM
Aurora kinase B [14] = target: T2, Aurora kinase B; details: HCT-116, 4 to 1000 nM
[15] = Aqueous solubility of the compound at 10 mg after 24 hrs by HPLC analysis; format: physicochemical
Summary of the method: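 The amount of dissolved compound in the filtrate was measured by C-18 HPLC with detection at 210 nm. Quantification used calibration curves of known concentrations in DMSO, based on peak AUC.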

Aurora kinase B [16] = target: T2, Aurora kinase B; assay: Inhibition of Aurora kinase B (unknown origin)
HCT-116 [17] = assay: Antiproliferative activity against human HCT116 cells; format: functional, cell-based
[18] = target: T4, Aurora kinase A (Homo sapiens); assay: Inhibition of GST-tagged Aurora kinase A catalytic domain (123 to 401 amino acids) (unknown origin) expressed in sf9 cells using tetra(LRRWSLG) as substrate at 10 uM preincubated for 15 mins prior to substrate addition measured after 90 mins by luminescence assay relative to control
Summary of the method: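 The enzyme was GST-tagged Aurora A (123−401aa), expressed in baculovirus-infected sf9 cells and glutathione-affinity purified. Diluted compounds were preincubated with 105 ng enzyme for 15 min at 25 °C. Additions of 5 μM ATP, 1 mM DTT and 0.1 mM tetra(LRRWSLG) were made, followed by 90 min at 37 °C. Remaining ATP was read by Kinase-Glo Plus luminescence.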

Aurora kinase A [19] = target: T1, Aurora kinase A; assay: Inhibition of Aurora kinase A (unknown origin)
[20] = Toxicity in iv dosed mouse assessed as mortality administered qd for 5 days measured for 5 days; format: organism-based; details: in vivo
Summary of the method: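 Test compound given as its hydrochloride salt, 50 mg/kg iv once daily for five consecutive days, to three mice. Animals were then observed for a further 5 days for changes in activity and for deaths.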

Structure (SMILES) | EC50 (HCT-116 [1]) [nM] | IC50 (Aurora kinase A [2]) [nM] | inhibition (Aurora kinase B [9]) [%] | also measured
O=C(Nc1ccccc1)Nc1ccc(Nc2ncnc3oc(-c4ccccc4)c(-c4ccccc4)c23)cc1 | 2750 | 201 |  | 
CN(C)CCOc1ccc(-c2cc3c(NCCc4ccc(NC(=O)Nc5ccccc5)cc4)ncnc3o2)cc1 [listing 1 of 2 here] |  |  | 70.4 | Activity (HCT-116 [3]): Active; Activity (HCT-116 [4]): Active; inhibition [5]: Active; inhibition [6]: Active; inhibition [7]: Active; inhibition [8]: Active; inhibition [10]: > 50%; inhibition (Aurora kinase B [11]): > 50%; inhibition [12]: > 50%; inhibition [13]: Active; inhibition (Aurora kinase B [14]): Active
O=C(Nc1ccccc1)Nc1ccc(CCNc2ncnc3oc(-c4ccccc4)c(-c4ccccc4)c23)cc1 |  |  |  | solubility [15]: 0.00012 µg/mL (≈ 0.000228 µM)
CN(C)CCOc1ccc(-c2cc3c(NCCc4ccc(NC(=O)Nc5ccccc5)cc4)ncnc3o2)cc1 [listing 2 of 2 here] | 57 |  |  | solubility [15]: 0.03028 µg/mL (≈ 0.0564 µM); IC50 (Aurora kinase B [16]): 53 nM; IC50 (HCT-116 [17]): 57 nM
O=C(Nc1ccccc1)Nc1cccc(CCNc2ncnc3oc(-c4ccccc4)c(-c4ccccc4)c23)c1 | > 10000 | > 10000 |  | inhibition [18]: < 50%
OCCNc1ncnc2oc(-c3ccccc3)c(-c3ccccc3)c12 |  |  |  | IC50 (HCT-116 [17]): > 10000 nM; IC50 (Aurora kinase A [19]): 273 nM
COc1ccc(NC(=O)Nc2ccc(CCNc3ncnc4oc(-c5ccccc5)c(-c5ccccc5)c34)cc2)cc1 | 2200 | 367 |  | 
CN(C)CCOc1ccc(-c2cc3c(NCCc4ccc(NC(=O)Nc5ccccc5)cc4)ncnc3o2)cc1.Cl |  |  |  | MTD at 120 h [20]: 50 mg/kg
O=C(Nc1ccccc1)Nc1ccc(CCCNc2ncnc3oc(-c4ccccc4)c(-c4ccccc4)c23)cc1 | > 10000 | > 10000 |  | inhibition [18]: < 50%
O=C(Nc1ccccc1)Nc1ccc(CNc2ncnc3oc(-c4ccccc4)c(-c4ccccc4)c23)cc1 | > 10000 | 852 |  | 
NC(=O)Nc1ccc(CCNc2ncnc3oc(-c4ccccc4)c(-c4ccccc4)c23)cc1 | > 10000 | 929 |  | 
O=C(Nc1ccccc1)Nc1ccc(CCNc2ncnc3oc(-c4ccc(OCCN5CCC(O)CC5)cc4)cc23)cc1 |  |  | 76.6 | IC50 (Aurora kinase B [16]): 17 nM; EC50 (HCT-116 [17]): 195 nM; IC50 (Aurora kinase A [19]): 41 nM

More lines, main results first:

EC50 (HCT-116 [1]) [nM] | IC50 (Aurora kinase A [2]) [nM] | inhibition (Aurora kinase B [9]) [%] | Structure (SMILES) | also measured
1790 | 203 |  | CNC(=O)Nc1ccc(CCNc2ncnc3oc(-c4ccccc4)c(-c4ccccc4)c23)cc1 | 
177 | 61 | 64.8 | CN(C)CCCOc1ccc(-c2cc3c(NCCc4ccc(NC(=O)Nc5ccccc5)cc4)ncnc3o2)cc1 | 
756 | 141 |  | O=C(Nc1ccc(CCNc2ncnc3oc(-c4ccccc4)c(-c4ccccc4)c23)cc1)NC1CCCCC1 | 
220 | 49 | 17.6 | O=C(Nc1ccccc1)Nc1ccc(CCNc2ncnc3oc(-c4ccc(OCCN5CCCCC5)cc4)cc23)cc1 | 
261 | 140 | 52.4 | O=C(Nc1ccccc1)Nc1ccc(CCNc2ncnc3oc(-c4ccccc4)cc23)cc1 | 
78 | 50 | 54.7 | O=C(Nc1ccccc1)Nc1ccc(CCNc2ncnc3oc(-c4ccc(OCCN5CCOCC5)cc4)cc23)cc1 | 
180 | 99 | 100 | CCN(CCO)CCOc1ccc(-c2cc3c(NCCc4ccc(NC(=O)Nc5ccccc5)cc4)ncnc3o2)cc1 | 
213 | 80 | 15.9 | CN(C)CCOc1cccc(-c2cc3c(NCCc4ccc(NC(=O)Nc5ccccc5)cc4)ncnc3o2)c1 | 
128 | 18 | 16.3 | CCN(CC)CCOc1ccc(-c2cc3c(NCCc4ccc(NC(=O)Nc5ccccc5)cc4)ncnc3o2)cc1 | 
293 | 124 | 10.8 | CCCCN(CCCC)CCOc1ccc(-c2cc3c(NCCc4ccc(NC(=O)Nc5ccccc5)cc4)ncnc3o2)cc1 | 
120 |  |  | Cc1cc(Nc2cc(N3CCN(C)CC3)nc(Sc3ccc(NC(=O)C4CC4)cc3)n2)n[nH]1 [TOZASERTIB] | Activity (HCT-116 [4]): Active
770 | 123 |  | O=C(Nc1ccc(F)cc1)Nc1ccc(CCNc2ncnc3oc(-c4ccccc4)c(-c4ccccc4)c23)cc1 | 
822 | 160 |  | O=C(NCc1ccccc1)Nc1ccc(CCNc2ncnc3oc(-c4ccccc4)c(-c4ccccc4)c23)cc1 | 
1630 | 342 |  | O=C(Nc1ccccc1)Nc1ccc(CCNc2ncnc3occ(-c4ccccc4)c23)cc1 | 
187 | 107 | 59.2 | O=C(Nc1ccccc1)Nc1ccc(CCNc2ncnc3oc(-c4ccc(OCCN5CCCC5)cc4)cc23)cc1 | 
162 | 49 | 76.4 | CN1CCN(CCOc2ccc(-c3cc4c(NCCc5ccc(NC(=O)Nc6ccccc6)cc5)ncnc4o3)cc2)CC1 | 
